SR-BI DiI-HDL act: activators of SR-BI mediated DiI-HDL uptake, primary screen, ldlA[mSR-BI] CHO cells, DiI fluorescence; 3 h; 100 = double the neutral-control signal; activation, % at 12.5 µM; 320,000 compounds, 0.096% hits; AID 504775, 2011;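 active = mean replicate activation of at least 60% and every replicate at or above 60%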;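 note: 0% = median plate neutral-control signal and 100% = twice that signal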
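System: LDL receptor-deficient CHO ldlA cells overexpressing murine SR-BI | Timing: 3 h uptake period with compound, 37 °C | Medium: HEPES-buffered (25 mM, pH 7.4) F12 plus 0.5% BSA | Dosing: Single-point compound dose | Signal: Bottom-read fluorescence, 550/595 nm | Read-out: Retained DiI signal reflecting DiI-HDL uptake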
ARNT-TACC3 inh: disruptors of ARNT/TACC3 protein interaction, primary screen, biochemical, AlphaScreen, single concentration; 390,000 compounds, 0.66% hits; AID 623870, 2012; AlphaScreen His-ARNT PAS-B/GST-TACC3 binding, luminescence; TACC3 fragment carries E629A point mutation; inhibition, % at 9.99 µM;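 active = mean inhibition of replicates at least 50% and at least half of replicates each reaching 50%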;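 note: 0% = complete ARNT plus TACC3 wells and 100% = ARNT alone without TACC3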
HGIII-sPLA2 inh: human group III sPLA2 inhibitors, primary screen, biochemical, QFRET, BODIPY PC-A2 liposome substrate; Group 3 secretory phospholipase A2 (Homo sapiens), Q9NZ20; QFRET BODIPY PC-A2 liposome hydrolysis, fluorescence; inhibition, % at 12.2 µM; 370,000 compounds, 0.56% hits;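 active = inhibition above mean plus 3 SD of compounds lying within the high and low control bounds, cut at about 19% in these data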;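 note: 0% = median of test compound wells and 100% = no enzyme DMSO wells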
SR-BI HDL uptake: inhibitors of SR-BI mediated HDL lipid uptake, primary screen, ldlA[mSR-BI] cells, fluorescence, single point | AID 488896, 2010 | inhibition, % at 12.5 µM | 320,000 compounds, 0.96% hits | Scavenger receptor class B member 1 (Mus musculus), Q61009 | ldlA[mSR-BI] CHO cells, DiI-HDL uptake fluorescence, 3 h;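 active = mean replicate inhibition of at least 70% and a set share of replicates each scoring 70 or more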;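 note: 0% = median of neutral control wells and 100% = median of positive control wells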
XiGFP reactiv: activators of inactive X chromosome reactivation, primary screen, imaging, XiGFP fibroblasts, GFP high-content imaging, set 2 | XiGFP mouse fibroblasts, % GFP-positive cells imaging, 3 d; cells co-treated with 5-aza-dC sensitizer; scaled so ellipticine positive control = 100% | activation, % at 7.58 µM | 360,000 compounds, 0.055% hits;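 active = mean normalized replicate activation at least 10% and every replicate at or above 10%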;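 note: 0% = median of on-plate neutral control wells and 100% = ellipticine 6 µM median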
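System: XiGFP fibroblasts, SV40-immortalized. Medium: DMEM plus 5-aza-dC sensitizer. Doses: single point. Timing: 3 d treatment, 15 min room-temperature fixation. Control set: ellipticine 6 µM.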
NSD2 inh: NSD2 histone methyltransferase inhibitors, primary screen, biochemical, AlphaScreen, single concentration, set 2 | Histone-lysine N-methyltransferase NSD2 (Homo sapiens), O96028 | NSD2 peptide methylation, 120 min | inhibition, % at 12.5 µM | 310,000 compounds, 0.54% hits; in the data active = inhibition above about 50%
An asterisk follows results filed as active. The list is not random: actives were taken first. Their share in the collection is about 2%.

What do the screens show for `O=C(CC1CCCC1)Nc1cccc(Br)c1`?
SR-BI DiI-HDL act: -3; ARNT-TACC3 inh: -4; HGIII-sPLA2 inh: 1; SR-BI HDL uptake: 3; XiGFP reactiv: 0; NSD2 inh: -5

Results for Nc1cc(C(=O)O)c(N)c2c1C(=O)c1ccccc1C2=O ?
ARNT-TACC3 inh: 55*

What do the screens show for `CC1CCCC(NC(=O)CCNC(=O)c2ccc(Cl)cc2)C1C` (centres undefined)?
SR-BI DiI-HDL act: -13; ARNT-TACC3 inh: -11; HGIII-sPLA2 inh: -5; SR-BI HDL uptake: 13; XiGFP reactiv: 0; NSD2 inh: -1

How did O=C(CN(c1cccc(Br)c1)S(=O)(=O)c1ccccc1)N/N=C/c1cc([N+](=O)[O-])ccc1O do in these assays?
SR-BI DiI-HDL act: -124; ARNT-TACC3 inh: 30; HGIII-sPLA2 inh: -23; SR-BI HDL uptake: 124*; XiGFP reactiv: 0; NSD2 inh: -1

Results for COc1ccccc1OCC(=O)Nc1nc(-c2ccc(S(=O)(=O)N3CCOCC3)cc2)cs1 ?
SR-BI DiI-HDL act: -73; ARNT-TACC3 inh: -11; HGIII-sPLA2 inh: -13; SR-BI HDL uptake: 73*; NSD2 inh: 26

What do the screens show for `O=C(C[C@H]1CC[C@H]2[C@@H](COC[C@@H](O)CN2C(=O)Nc2ccccc2)O1)NCCCN1CCOCC1`?
ARNT-TACC3 inh: 3; XiGFP reactiv: 0

What do the screens show for `N#C/C(=C/C1=C(N2CCOCC2)C(=C/c2ccccc2)/CC1)C(=O)Nc1ccccc1F`?
SR-BI DiI-HDL act: -75; ARNT-TACC3 inh: 5; HGIII-sPLA2 inh: -2; SR-BI HDL uptake: 75*; XiGFP reactiv: 0; NSD2 inh: -1

What do the screens show for `Cc1cccc2c1nc(-c1ccccc1)n1cnnc21`?
SR-BI DiI-HDL act: 854*; ARNT-TACC3 inh: -3; HGIII-sPLA2 inh: 3; SR-BI HDL uptake: inactive; NSD2 inh: -3

Results for O=C(CN1CC(=O)Oc2ccccc21)OCC(=O)c1cccc(Br)c1 ?
SR-BI DiI-HDL act: 7; ARNT-TACC3 inh: 73*; SR-BI HDL uptake: -7

Results for Cc1cccc(NC(=O)c2ccc(OCc3c(C)noc3C)cc2)c1 ?
SR-BI DiI-HDL act: -73; ARNT-TACC3 inh: -2; HGIII-sPLA2 inh: -2; SR-BI HDL uptake: 73*; XiGFP reactiv: 0; NSD2 inh: -7

What do the screens show for `COc1ccc(-c2ccc(-c3nc4c(c(=O)[nH]c(=O)n4Cc4ccccc4)n3C)o2)c([N+](=O)[O-])c1`?
SR-BI DiI-HDL act: -72; ARNT-TACC3 inh: 24*; HGIII-sPLA2 inh: -7; SR-BI HDL uptake: 72*; XiGFP reactiv: 1; NSD2 inh: 0

Results for Cc1ncc(CO)c(/C=N/Nc2ccc(C(F)(F)F)cn2)c1O ?
SR-BI DiI-HDL act: 0; ARNT-TACC3 inh: 72*; HGIII-sPLA2 inh: 1; SR-BI HDL uptake: 0; XiGFP reactiv: 1; NSD2 inh: 5

Results for CCCOc1ccc(C(=O)NNC(=S)NC(C)=O)cc1 ?
SR-BI DiI-HDL act: -3; ARNT-TACC3 inh: 30; HGIII-sPLA2 inh: 9; SR-BI HDL uptake: 3; NSD2 inh: 0

How did C[C@@H]1CCCCO[C@@H](CN(C)C(=O)CCCN(C)C)[C@H](C)CN([C@@H](C)CO)C(=O)c2cc(NC(=O)c3ccccc3)ccc2O1 do in these assays?
XiGFP reactiv: -1

How did COc1cc(/C=N/n2c(C3CCCCC3)n[nH]c2=S)cc(Br)c1O do in these assays?
SR-BI DiI-HDL act: 29; ARNT-TACC3 inh: 0; HGIII-sPLA2 inh: 2; SR-BI HDL uptake: -29; XiGFP reactiv: 0; NSD2 inh: 5
